In ChEMBL document CHEMBL4680083, “Identification of Tricyclic Agonists of Sphingosine-1-phosphate Receptor 1 (S1P) Employing Ligand-Based Drug Design” (J Med Chem, 2016):
The source made the active and inactive calls. The rule behind the calls is not given here.

What was measured:
[1] = target: Sphingosine 1-phosphate receptor 1 (Homo sapiens, UniProt P21453); experiment: Agonist activity at human S1P1 expressed in CHO cell membranes assessed as stimulation of [35S]-GTPgamma-S binding measured after 45 mins by liquid scintillation counting method; design: species or system Cell membrane
How it was run: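 S1P1/CHO cell membranes at 3 μg protein/well with 3-fold compound dilutions. [35S]GTPγS 0.2 nM final, 45 min at room temperature. Filter-plate capture, water washes, scintillation counting. EC50 taken at 50% of each compound's own Ymax.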

Rattus norvegicus [2] = experiment: Reduction in circulating lymphocytes count in Lewis rat blood at 1 mg/kg, po measured at 24 hrs by hematology analyzer based analysis; format: functional; design: scale not given: the % may be the effect or the level left
How it was run: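 Lewis rats were given an oral dose as a solution or suspension in PEG300, with controls receiving vehicle only. Blood was taken by retro-orbital bleeding under isoflurane at 4 and 24 h. Lymphocytes were counted on a hematology analyzer. Reduction is relative to the vehicle group, averaged over the animals in each group (n = 3−4).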

[3] = Plasma concentration in Lewis rat at 1 mg/kg, po measured at 24 hrs; format: ADME, organism-based; conditions: Lewis, plasma
How it was run: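 Lewis rats received a single oral 1.0 mg/kg dose as solution or suspension in PEG300. Blood was drawn retro-orbitally under isoflurane at 4 h and 24 h, within the blood lymphocyte reduction study. n = 3−4 per group, group mean reported.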

[4] = Ratio of plasma concentration in Lewis rat at 1 mg/kg, po measured at 4 hrs to plasma concentration in Lewis rat at 1 mg/kg, po measured at 24 hrs; format: ADME, organism-based; conditions: in vivo
Rattus norvegicus [5] = experiment: Reduction in circulating lymphocytes count in Lewis rat blood assessed as effective dose administered orally measured at 4 to 24 hrs by hematology analyzer based analysis; format: functional; conditions: po, time 4-24 hrs
[6] = Protein binding in human assessed as bound fraction; format: ADME; conditions: read-out: PB (converted)
[7] = Protein binding in mouse assessed as bound fraction; format: ADME; conditions: read-out: PB (converted)
[8] = target: Voltage-gated inwardly rectifying potassium channel KCNH2 (Homo sapiens, UniProt Q12809); experiment: Inhibition of human ERG by patch clamp assay
Cytochrome P450 1A2 = target: T1, Cytochrome P450 1A2 (Homo sapiens, UniProt P05177); experiment: Inhibition of CYP1A2 (unknown origin); format: ADME
T1 sequence (P05177 whole entry): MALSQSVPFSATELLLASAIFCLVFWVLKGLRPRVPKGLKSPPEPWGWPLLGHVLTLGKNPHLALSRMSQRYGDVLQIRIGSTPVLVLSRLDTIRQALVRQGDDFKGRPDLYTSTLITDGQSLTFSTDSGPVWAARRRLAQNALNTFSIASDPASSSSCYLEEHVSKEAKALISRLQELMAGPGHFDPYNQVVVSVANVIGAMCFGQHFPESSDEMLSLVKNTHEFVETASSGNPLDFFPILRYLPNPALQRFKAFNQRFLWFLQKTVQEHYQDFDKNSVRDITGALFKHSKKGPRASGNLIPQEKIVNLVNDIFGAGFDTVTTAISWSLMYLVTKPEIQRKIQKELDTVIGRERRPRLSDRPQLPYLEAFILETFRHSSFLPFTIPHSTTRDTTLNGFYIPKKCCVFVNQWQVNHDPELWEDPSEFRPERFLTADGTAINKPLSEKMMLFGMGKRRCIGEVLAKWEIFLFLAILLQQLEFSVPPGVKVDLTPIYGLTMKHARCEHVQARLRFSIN

Cytochrome P450 2C8 = target: T2, Cytochrome P450 2C8 (Homo sapiens, UniProt P10632); experiment: Inhibition of CYP2C8 (unknown origin); format: ADME
T2 sequence (P10632 whole entry): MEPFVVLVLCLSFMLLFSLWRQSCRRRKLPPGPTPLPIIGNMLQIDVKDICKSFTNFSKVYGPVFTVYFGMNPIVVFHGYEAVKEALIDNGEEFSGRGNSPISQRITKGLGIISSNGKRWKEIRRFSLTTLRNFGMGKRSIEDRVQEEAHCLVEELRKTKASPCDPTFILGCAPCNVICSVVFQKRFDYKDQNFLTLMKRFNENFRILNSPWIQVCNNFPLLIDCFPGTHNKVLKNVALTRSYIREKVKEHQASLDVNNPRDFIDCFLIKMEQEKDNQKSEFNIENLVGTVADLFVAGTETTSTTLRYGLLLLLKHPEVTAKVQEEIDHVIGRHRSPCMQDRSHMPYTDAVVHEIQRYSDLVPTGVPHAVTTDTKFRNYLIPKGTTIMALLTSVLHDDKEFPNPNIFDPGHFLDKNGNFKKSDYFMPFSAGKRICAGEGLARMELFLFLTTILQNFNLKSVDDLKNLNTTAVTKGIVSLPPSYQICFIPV

[9] = Metabolic stability in dog assessed as half-life; format: ADME, Canis lupus familiaris
[10] = Cmax in cynomolgus monkey at 0.5 mg/kg, po or 0.5 mg/kg, iv; format: ADME, organism-based, Macaca fascicularis; design: dose 0.5 mg/kg; conditions: in vivo
[11] = Cmax in dog at 0.1 mg/kg, po or 0.1 mg/kg, iv; format: ADME, organism-based, Canis lupus familiaris; design: dose 0.1 mg/kg; conditions: in vivo
[12] = Tmax in mouse at 5 mg/kg, po or 2 mg/kg, iv; format: ADME, organism-based; conditions: in vivo
[13] = Tmax in rat at 1 mg/kg, po or 1 mg/kg, iv; format: ADME, organism-based; conditions: in vivo
[14] = AUC in mouse at 5 mg/kg, po; format: ADME, organism-based; design: dose 5 mg/kg; conditions: in vivo
[15] = Clearance in cynomolgus monkey at 0.5 mg/kg, po or 0.5 mg/kg, iv; format: ADME, organism-based, Macaca fascicularis; conditions: in vivo
[16] = Clearance in dog at 0.1 mg/kg, po or 0.1 mg/kg, iv; format: ADME, organism-based, Canis lupus familiaris; conditions: in vivo
[17] = Volume of distribution at steady state in mouse at 5 mg/kg, po or 2 mg/kg, iv; format: ADME, organism-based; conditions: in vivo, read-out: Vdss
[18] = Volume of distribution at steady state in cynomolgus monkey at 0.5 mg/kg, po or 0.5 mg/kg, iv; format: ADME, organism-based, Macaca fascicularis; conditions: in vivo, read-out: Vdss
[19] = Volume of distribution at steady state in dog at 0.1 mg/kg, po or 0.1 mg/kg, iv; format: ADME, organism-based, Canis lupus familiaris; conditions: in vivo, read-out: Vdss
[20] = Oral bioavailability in dog at 0.1 mg/kg; format: ADME, organism-based, Canis lupus familiaris; conditions: in vivo
Rattus norvegicus [21] = experiment: Antiarthritic activity in Lewis rat model of Complete Freund's adjuvant-induced arthritis at 0.03 mg/kg, po QD administered for 21 days after CFA injection and measured weekly three times upto day 21 by water displacement plethysmometry; format: functional, organism-based; conditions: time 21.0 day
How it was run: (§1)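 Male Lewis rats, 200−225 g, n = 8 per group. Immunized at the tail base with 100 μL of 10 mg/mL ground Mycobacterium butyricum in incomplete Freund's adjuvant. Oral dosing once daily in PEG300 vehicle from the day of immunization for 21 days, at 0.03, 0.1 or 1.0 mg/kg. Dexamethasone 0.1 mg/kg PO QD as positive control. Paw volume by water displacement plethysmometry, day 7 to day 21.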

Rattus norvegicus [22] = experiment: Antiarthritic activity in Lewis rat model of Complete Freund's adjuvant-induced arthritis assessed as inhibition in paw swelling at 0.1 to 1 mg/kg, po qd administered for 21 days after CFA injection and measured weekly three times upto day 21 by water displacement plethysmometry; format: functional, organism-based; conditions: dose 0.1-1 mg/kg, time 21.0 day; how it was run: as §1
Rattus norvegicus [23] = experiment: Antiarthritic activity in Lewis rat model of Complete Freund's adjuvant-induced arthritis assessed as effective dose causing reduction in paw swelling administered orally once daily for 21 days after CFA injection and measured weekly three times upto day 21 by water displacement plethysmometer; format: functional; conditions: po, 504 h, time 21 day; how it was run: as §1

Sequence of Voltage-gated inwardly rectifying potassium channel KCNH2 (Q12809 whole entry): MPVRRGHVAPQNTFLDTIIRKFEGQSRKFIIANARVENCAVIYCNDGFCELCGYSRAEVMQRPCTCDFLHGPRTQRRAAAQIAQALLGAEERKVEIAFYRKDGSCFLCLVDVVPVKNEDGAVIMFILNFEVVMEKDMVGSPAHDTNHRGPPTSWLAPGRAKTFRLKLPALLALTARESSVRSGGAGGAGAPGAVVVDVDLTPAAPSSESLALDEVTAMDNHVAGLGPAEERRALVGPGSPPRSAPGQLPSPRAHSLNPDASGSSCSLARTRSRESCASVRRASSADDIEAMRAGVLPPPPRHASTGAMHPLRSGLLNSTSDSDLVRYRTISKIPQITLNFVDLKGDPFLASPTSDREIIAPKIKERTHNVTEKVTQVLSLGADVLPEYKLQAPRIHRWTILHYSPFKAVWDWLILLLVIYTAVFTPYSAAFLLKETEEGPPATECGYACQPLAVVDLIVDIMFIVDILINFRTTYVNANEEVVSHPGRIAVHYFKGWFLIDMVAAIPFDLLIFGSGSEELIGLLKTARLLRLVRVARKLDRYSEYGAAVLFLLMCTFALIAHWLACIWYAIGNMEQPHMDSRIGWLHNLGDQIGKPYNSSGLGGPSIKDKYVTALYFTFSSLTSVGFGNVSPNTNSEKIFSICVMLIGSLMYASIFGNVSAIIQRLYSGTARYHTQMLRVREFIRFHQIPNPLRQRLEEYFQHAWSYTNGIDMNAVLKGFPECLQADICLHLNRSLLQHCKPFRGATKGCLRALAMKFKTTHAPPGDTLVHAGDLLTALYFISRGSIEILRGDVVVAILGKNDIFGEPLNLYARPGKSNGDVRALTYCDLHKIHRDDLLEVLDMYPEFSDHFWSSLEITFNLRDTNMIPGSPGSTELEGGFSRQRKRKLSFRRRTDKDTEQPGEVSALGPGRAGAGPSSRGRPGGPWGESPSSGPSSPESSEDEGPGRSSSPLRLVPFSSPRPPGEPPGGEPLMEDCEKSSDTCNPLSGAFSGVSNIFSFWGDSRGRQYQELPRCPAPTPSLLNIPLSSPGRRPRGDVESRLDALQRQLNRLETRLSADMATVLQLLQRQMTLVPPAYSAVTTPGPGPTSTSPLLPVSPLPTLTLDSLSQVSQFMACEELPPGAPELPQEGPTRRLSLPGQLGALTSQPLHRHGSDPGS
Sequence of Sphingosine 1-phosphate receptor 1 (P21453 whole entry): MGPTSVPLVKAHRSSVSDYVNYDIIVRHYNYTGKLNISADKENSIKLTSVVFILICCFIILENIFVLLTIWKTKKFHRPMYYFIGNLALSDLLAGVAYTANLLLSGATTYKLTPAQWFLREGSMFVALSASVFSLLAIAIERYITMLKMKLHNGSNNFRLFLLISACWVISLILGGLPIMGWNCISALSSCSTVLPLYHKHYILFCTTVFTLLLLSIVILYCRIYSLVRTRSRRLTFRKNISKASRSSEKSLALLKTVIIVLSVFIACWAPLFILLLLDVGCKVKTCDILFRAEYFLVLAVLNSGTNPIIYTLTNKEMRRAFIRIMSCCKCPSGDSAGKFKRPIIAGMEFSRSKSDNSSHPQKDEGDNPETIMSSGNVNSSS

O=C(O)C1CN(Cc2ccc3c(c2)CCc2c-3noc2-c2onc(-c3ccccc3)c2C(F)(F)F)C1
EC50 [1]: 0.59 nM | Activity (Rattus norvegicus [2]): 80% | concentration at 24 h [3]: 13 nM | Ratio [4]: 4 | ED50 (Rattus norvegicus [5]): 0.05 mg/kg | fraction unbound [6]: 0.004 | fraction unbound [7]: 0.007 | IC50 [8]: 2000 nM | IC50 (Cytochrome P450 1A2): > 40000 nM | IC50 (Cytochrome P450 2C8): 14000 nM | half-life [9]: > 2 h | Cmax [10]: 410 nM | Cmax [11]: 90 nM | Tmax [12]: 3 h | Tmax [13]: 4 h | AUC [14]: 30.3 µM·h | clearance [15]: 2.4 mL/min/kg | clearance [16]: 1.4 mL/min/kg | Vd [17]: 2.2 L/kg | Vd [18]: 3.6 L/kg | Vd [19]: 2.5 L/kg | bioavailability [20]: 95% | Activity (Rattus norvegicus [21]): inactive | Activity (Rattus norvegicus [22]): Active | ED50 (Rattus norvegicus [23]): 0.09 mg/kg
